Screens (PubChem)
SUMO Mot1 rescue: inhibitors of SUMOylation pathway: yeast Mot1-301 growth rescue. growth rescue, % at 18.8 µM. 320,000 tested, 1% active. AID 2716. S. cerevisiae Mot1-301 growth rescue, ATP luminescence, 38.5C; percent above DMSO median, 100 means doubled;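 active means every valid replicate shows activation above 250% relative to neutral control wells; inactive means the rest, any valid replicate at or below 250%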;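 further: OY570 slx delta 5 strain wells were the positive control but not used for scaling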
JMJD2C inh: human JMJD2C demethylase inhibition; 330,000 tested, 0.069% active; inhibition, % at 2.35 µM; AID 2099; GST-JMJD2C(1-420) H3K9me3 demethylation, DELFIA europium;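 active means more than half of a compound's replicate wells show inhibition beyond 50%, single wells judged on their own value; inconclusive means some, but no more than half, of replicates pass 50% inhibition; inactive means no replicate passes 50% inhibition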;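 further: signal counts dimethyl H3K9 product captured on neutravidin plate; 0% = median of DMSO wells and 100% = 0.3 times that DMSO median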
Target sequence (Q9H3R0 1-420 limits assumed): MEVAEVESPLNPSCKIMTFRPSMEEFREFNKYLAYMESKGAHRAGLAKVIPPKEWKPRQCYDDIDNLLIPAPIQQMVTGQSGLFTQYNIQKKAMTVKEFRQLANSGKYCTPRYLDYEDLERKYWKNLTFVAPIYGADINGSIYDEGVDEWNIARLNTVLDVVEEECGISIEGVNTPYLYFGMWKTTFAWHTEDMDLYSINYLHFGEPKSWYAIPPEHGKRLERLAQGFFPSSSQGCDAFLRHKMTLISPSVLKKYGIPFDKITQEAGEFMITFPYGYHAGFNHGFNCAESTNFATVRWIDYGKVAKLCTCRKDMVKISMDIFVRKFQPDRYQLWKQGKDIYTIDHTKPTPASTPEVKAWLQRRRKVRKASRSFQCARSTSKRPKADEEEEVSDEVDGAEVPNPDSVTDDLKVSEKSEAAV
HIF activator: HIF pathway transcriptional activation | U2OS HRE-luciferase reporter, luminescence; normalized: DMSO 0%, desferrioxamine 100% | activation, % at 7.5 µM (by protocol) | 300,000 tested, 0.32% active;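 active means mean activation of at least 10% of the iron chelator positive control signal, with at least half of replicates also reaching 10%; inconclusive means mean and replicate majority disagree about reaching 10%; inactive means mean and most replicates under 10%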
T cell HTS: T cell immune modulation candidate; 330,000 tested, 0.068% active; 2C CD8+ T cell-vesicle binding, flow cytometry; hits give low values; AID 2052; response (vesicle binding), % at 7 µM;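 active means response, share of CD8 T cells binding vesicles, and their 90th percentile fluorescence all below set limits, cut at about 80% in these data, passing the limit was not always enough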;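 further: values below 100% mean blocked vesicle binding to the CD8+ T cells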
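Incubation: binding step 1.5 h, 37 °C, antibody labelling 20 min, ice; system: murine 2C transgenic CD8+ T lymphocytes; technique: cytometric PE anti-B7-1 and Alexa647 anti-CD8 signals after 1% paraformaldehyde fixation; also added: QL9-charged Drosophila Ld/ICAM-1/B7-1 vesicles; control set: naked versus QL9-loaded vesicles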
An asterisk follows results filed as active; i = inactive; u = inconclusive; x = not tested or not shown. Most compounds without a hit are left out; they make up all but 1.4% or so of the library.

SMILES | SUMO Mot1 rescue | JMJD2C inh | HIF activator | T cell HTS
COc1cc(C(=O)Nc2nnc(-c3sccc3C)s2)cc(OC)c1OC | 7 | -3 | -2 | 80*
COc1ccc2c(c1)OC[C@H]1[C@H]2N2C(=O)CNC(=O)[C@@]2(C)[C@H]1c1ccccc1 | -3 | 59* | x | 380
CCC(=O)c1ccc(OCC(O)CN2CCN(S(=O)(=O)N3CCCCC3)CC2)cc1 (centres undefined) | 286* | -4 | -1 | x
CC1CCN(Cc2c(C(=O)N/N=C/c3cc(Br)ccc3O)nnn2-c2nonc2N)CC1 | -19 | 8 | 53* | 154
CN(CCCNC(=O)c1ccccc1F)CCCNC(=O)c1ccccc1F | 1 | -7 | -2 | 659
Cc1cccc(S(=O)(=O)NCCc2ccccc2)c1 | 5 | -4 | 0 | 246
Cc1cc2ccccn2c1C(=O)c1ccc([N+](=O)[O-])cc1[N+](=O)[O-] | 317* | -12 | -3 | 213
O=C(CSc1nc2ccccc2c(=O)[nH]1)Nc1ccc(Br)cc1 | -1 | 5 | 38* | 764
Cn1c(=O)c(-c2ccccc2)nn2c3ccccc3nc12 | x | 52* | -1 | 157
NC(N)=NN=C1c2ccccc2-c2ccccc21 | 12 | 5 | -1 | 57
COc1ccc(-c2nnc(SCc3ccc(C(=O)O)cc3)n2N)cc1 | 499 | 3 | 0 | 140
Cc1ccc(NC(=O)CSc2nnc(Cc3csc(C)n3)o2)c(C)c1 | -12 | -1 | 0 | 383
COC(=O)COc1ccsc1C(=O)OC | -11 | -1 | 0 | 441
COc1ccc(CN2CCNC(=O)C2CC(=O)NCCc2nc(C)c(C)s2)c(OC)c1 (centres undefined) | 157 | 10 | 0 | 144
CC(C)CC1C(C#N)=C(N)Oc2n[nH]c(-c3ccccc3)c21 (centres undefined) | 4 | -2 | 0 | 44*
COC(=O)N/N=C/c1cc(N=Nc2ccccc2)ccc1O | 269 | -4 | -1 | 261
COc1ccc(/C=N/Nc2ncnc3sc4c(c23)CCCC4)cc1OC | 0 | 5 | 10* | 141
CCC1CCc2sc(C(=O)O)cc2C1 (centres undefined) | 28 | -5 | 65* | 109
CCN(CC)C(=O)c1cn(CCC#N)nc1-c1ccc(F)cc1 | -2 | 7 | 0 | x
O=C(COC(=O)C1CC2C=CC1C2)NCc1ccc(F)cc1 (centres undefined) | -6 | -1 | 1 | 55*
CC(C(=O)O)N1CCCCC1 (centres undefined) | 1 | 11 | 0 | 814
O=C1CC(c2ccc(F)cc2)CC(O)=C1C=NCCN1CCNCC1 (centres undefined) | 301* | -20 | -25 | 164
Cc1cc(-c2ccc(C)c(S(=O)(=O)N3CC(=O)Nc4ccccc43)c2)on1 | 4 | -2 | 0 | 163
O=C(NCCSc1c[nH]c2ccccc12)c1ccc(Br)o1 | -31 | -2 | 16* | 898
COCC(=O)N1CCC(Oc2ccc(C(=O)NC(C)c3nc(C)sc3C)cc2)CC1 (centres undefined) | -3 | -19 | 1 | 160
SMILES | SUMO Mot1 rescue | JMJD2C inh | HIF activator | T cell HTS
O=C(CN1CCSCC1)N/N=C/c1cccc(Cl)c1 | x | -5 | 0 | 302
Cc1cc(C)n(C(=O)c2sc3cc(F)ccc3c2Cl)n1 | 6 | -7 | 0 | 0.0*
COC(=O)c1cn(Cc2ccccn2)c(=O)c2ccccc12 | -11 | -5 | 0 | 165
Cc1ccc(CN2C(=O)c3ccccc3NC2c2ccccn2)cc1 (centres undefined) | 3 | 7 | 0 | 477
Cc1ccn2c(Nc3ccccc3)c(-c3ccccn3)nc2c1 | -21 | -2 | 9 | 185
O=C(Cc1ccc(Br)cc1)OCC(=O)c1ccc[nH]1 | 46 | 5 | x | 338
O=C(COC(=O)c1cc(Cl)ccc1O)Nc1cc(C(F)(F)F)ccc1N1CCOCC1 | -1 | 16 | x | 248
CC(C)CCN(C(=O)C1CCCC1)c1c(N)n(Cc2ccccc2)c(=O)[nH]c1=O | -2 | 12 | x | 546
COC(=O)C1=C(C)Nc2nnnn2C1c1ccccc1Cl (centres undefined) | 339* | -2 | 0 | 253
CC(C)C(=O)N1CCC2(CC1)Oc1ccc(Cl)cc1C(=O)C21CC(c2cccnc2)=NO1 (centres undefined) | 37 | -27 | 0 | 0.0*
CCCCn1nc(C(=O)Nc2nc3c(s2)CCCC3)c2ccccc2c1=O | 449 | -8 | 0 | 264
Nc1ccc(Oc2ccc3c(c2)C(=O)N(CC2CCCO2)C3=O)cc1 (centres undefined) | 284* | 76 | -2 | 239
